Screens as filed in PubChem BioAssay.
This is one part of a sample in which hits are shown more often than they occur.
XBP1 UPR activ = activators of adaptive XBP1 UPR arm, primary screen, cell-based, CHO-XBP1 luciferase reporter, luminescence, uHTS | IRE1-XBP1 UPR activation; percent of tunicamycin response, DMSO as zero | actives 0.33% (n = 330,000) | activation, % at 20 µM | AID 463104, 2010;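 active = versus positive control, 20 µM dose yields 30% or more activation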;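 note: 100% = tunicamycin at 10 µg/mL and 0% = DMSO only wells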
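Signal: luciferase luminescence; Assay system: CHO-XBP1 luciferase reporter cells; Amount: one thousand reporter cells per well; Dosing: 20 µM single concentration, DMSO 1%; Benchmarks: high control tunicamycin 10 µg/mL final, low control DMSO vehicle only; Schedule: 6 h compound exposure at 37 °C, 5% CO2; Evaluation: percent activation relative to tunicamycin reference.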
T cruzi inh = inhibitors of intracellular T. cruzi growth, primary screen, luminescence, NIH3T3 host cells; T. cruzi beta-gal in NIH3T3, 90 h; inhibition, % (no concentration beside the values); actives 1.4% (n = 300,000);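 active = mean inhibition across valid replicates above about 55%, limit read from the data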;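 note: signal also drops with host cell toxicity which is not excluded here; 0% = plate median of DMSO wells and 100% = zero luminescence signal; higher percent means less beta-gal luminescence so fewer parasites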
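System: mouse NIH/3T3 fibroblasts infected with β-gal-expressing T. cruzi Tulahuen C4 / Input: NIH/3T3 cells, 5,000 per well / Buffer or medium: Low-serum DMEM with 2% FBS / Probe or stimulus: 5000 reporter trypomastigotes per well / Schedule: ≥90 h infection period, 3 h prior cell attachment / Measured by: GalScreen luminescence, 60 min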
CHOP UPR activ = activators of apoptotic CHOP UPR arm, primary screen, cell-based, CHO-CHOP luciferase reporter, luminescence, uHTS. UPR activation; percent of tunicamycin response over DMSO baseline. activation, % at 10 µM. actives 0.34% (n = 330,000). AID 449763, 2010;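 active = at 10 µM dose, activation of 40% or more, normalized to positive control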;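 note: 100% = tunicamycin at 10 µg/mL and 0% = DMSO alone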
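System: CHO-CHOP luciferase reporter cell line; amount: 500 cells/well; buffer or medium: F12 medium containing 10% fetal bovine serum; incubation: 6 h compound exposure at 37 °C after overnight seeding; measured by: luciferase luminescence after 10 min with Steady-Glo reagent; evaluation: % reporter activation, DMSO baseline versus tunicamycin full activation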
L major viab = Leishmania major promastigote growth inhibition, primary screen. Leishmania major promastigotes, resazurin fluorescence viability. inhibition, % at 10 µM. actives 9% (n = 200,000). AID 1063, 2008; in the data active = inhibition above about 50%;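 note: promastigotes grown with compound for 44 hours at 28 °C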
Dynein transport = inhibitors of GR-EGFP nuclear translocation, primary screen, dynein cargo transport inhibitor project, imaging, high-content, 3617.4 mouse cells. z-score, hits read low. actives 0.47% (n = 220,000). AID 1381, 2008. test concentration mostly 20 µM; stimulated with dexamethasone, 1 µM; active compounds read low;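 active = plate z-score of nuclear minus cytoplasmic receptor signal below a set negative limit, without overly bright fluorescence or cell loss, cut at about -3.5 in these data, passing the limit was not always enough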;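 note: z-score of nuclear minus cytoplasmic ring GR-EGFP intensity difference per well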
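Schedule: 48 h induction, then 1 h compound, then 30 min agonist, 37 °C. Buffer or medium: tetracycline-free induction medium containing charcoal-stripped FBS. Reagent: 1.0 µM final dexamethasone stimulus. Evaluation: nuclear versus cytoplasmic GR-EGFP signal, averaged per well. Signal: high-content fluorescence imaging after fixation.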
CHOP inh = inhibitors of CHOP promoter induction, primary screen, cell-based, unfolded protein response, luciferase reporter | actives 3.8% (n = 220,000) | AID 2732, 2010 | CHO-K1 CHOP-promoter luciferase, tunicamycin-induced, 15-18 h | inhibition, % at 10 µM;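 active = compounds that reduced the stress-induced luciferase reporter signal by more than about 70% of percent inhibition, limit read from the data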;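 note: 0% = tunicamycin plus vehicle and 100% = wells without tunicamycin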
The depositor's hits bear a star; ? = inconclusive; . = no result shown.

SMILES | XBP1 UPR activ | T cruzi inh | CHOP UPR activ | L major viab | Dynein transport | CHOP inh
C(=N\Nc1nc2ccccc2[nH]1)/c1ccc2c(c1)OCO2 | . | 28.8 | . | 96.3* | 1.4 | -38.3
CCOc1ccc(-n2nnnc2-c2nc3ccccc3s2)cc1 | 7.5 | 0.0 | 1.0 | -2.9 | -0.442 | 7.5
Cc1nnc(-c2cccc(Br)c2)c2cn(-c3cccc(Br)c3)nc12 | 1.0 | 59.5* | 0.8 | 40.2 | -2.18 | 75.3*
CCCCCCSC1=C(C#N)C(c2ccccc2)CC(=O)N1 (configuration not stated) | -0.4 | 11.1 | 0.5 | -3.3 | -0.188 | 77.4*
Cc1ccc(C(c2nnnn2Cc2cccs2)N2CCN(Cc3ccc4c(c3)OCO4)CC2)cc1 (configuration not stated) | -1.7 | 11.8 | -0.9 | 78.0* | -0.386 | 43.9
COCCCN(C(=O)c1ccco1)c1nc(-c2ccc(OC)cc2)cs1 | -1.0 | 13.6 | 1.9 | . | . | .
CCOc1ccc(NC(=O)CN(C)C(=O)c2cn(-c3ccc(F)cc3)nc2-c2cccc(OC)c2)cc1OCC | -3.6 | 10.5 | 3.8 | . | . | .
Cc1ccc(OCCCCNC2CCCC(C)C2C)c(C)c1 (configuration not stated) | -0.3 | 56.8* | 1.7 | 89.7* | -1.12 | 54.6
CCc1ccc(-c2csc(-c3c[nH]c4ccccc34)n2)cc1 | 2.0 | -15.8 | 8.5 | 4.2 | 0.413 | 86.4*
Cn1c(-c2ccsc2)c(-c2cccs2)c2cc(Br)ccc21 | -1.1 | . | 1.5 | . | . | .
CC(=O)Nc1ccc(C(=O)OCC(=O)c2cccc([N+](=O)[O-])c2)cc1 | 0.2 | -16.3 | -1.7 | -7.8 | -0.0855 | 4.4
Nc1c(C(=O)NCCN2CCOCC2)c2nc3ccccc3nc2n1CCc1ccccc1 | -4.0 | 9.5 | -0.9 | 69.6* | 0.53 | 35.7
Cc1ccc(CN2CCNC(=O)C2CC(=O)N(C)C2CCCCC2)cc1 (configuration not stated) | -4.4 | -0.7 | -0.5 | . | . | .
CN1C(=O)N(CC(=O)Nc2sccc2C(N)=O)C(=O)C12CCCCC2 | -0.5 | . | -0.6 | . | . | .
COc1ccc(-c2nc3ccccc3n2Cc2ccccc2)cc1 | -1.7 | 37.5 | -1.2 | 53.4* | 1.05 | 27.4
N#CC1=C(SCc2ccccc2)NC(=O)CC1c1ccc(O)cc1 (configuration not stated) | -1.8 | -11.4 | 0.3 | 27.5 | 0.766 | 16.2
CCCn1nnc(NC(=O)c2cccc(OCc3ccccc3)c2)n1 | 2.4 | -3.2 | 1.0 | 52.2* | 2.58 | 27.1
CC(=O)c1ccc(NC(=O)C(C)N2CCN(C/C=C/c3ccccc3)CC2)cc1 (configuration not stated) | -1.4 | 39.5 | -0.4 | 86.2* | 0.585 | -11.5
COc1ccc(CN(C(=O)Cc2c[nH]c3ccccc23)C(C(=O)NC2CCCCC2)c2ccc(C)o2)cc1 (configuration not stated) | 4.9 | 36.0 | 2.3 | 68.7* | -0.772 | 49.9
CCC(CC)c1nnc(NC(=O)c2ccc3ccccc3n2)s1 | 1.1 | 2.1 | 7.3 | 77.9* | 0.802 | -44.3
FC(F)Sc1ccc(NC(=S)NC(c2ccccc2)c2ccccc2)cc1 | 8.0 | ? | 7.1 | 56.3* | -1.25 | 53.8
Nc1cc(-c2cccc(F)c2)nn1S(=O)(=O)c1cccc2nsnc12 | 0.1 | -0.1 | -0.7 | 24.2 | -0.345 | 5.3
COc1ccc(Nc2ccc(N3C(=O)CCCC3=O)cc2[N+](=O)[O-])cc1OC | 1.4 | 12.4 | 0.7 | 88.1* | 2.89 | 5.6
CCNc1sc(C(=O)c2cccs2)c(N)c1-c1nc2ccccc2s1 | 9.4 | 18.1 | 0.2 | 5.7 | 0.226 | 78.2*
O=C(CC1(CC(=O)N2CCOCC2)CCCC1)Nc1ccc(F)cc1 | -2.1 | . | 0.9 | . | . | .
SMILES | XBP1 UPR activ | T cruzi inh | CHOP UPR activ | L major viab | Dynein transport | CHOP inh
CCC1Oc2ccc(C)cc2N(CC(=O)NCc2cccs2)C1=O (configuration not stated) | -0.4 | -5.4 | 0.8 | 5.0 | -1.36 | 18.4
C=CCc1cccc(/C=N/NC(=O)CNc2ccccc2)c1O | 2.2 | 51.7 | 0.5 | -6.4 | 0.391 | 88.5*
COc1ccc(C(=O)COC(=O)c2ccc(OC)c(OC)c2)cc1OC | 0.2 | -19.1 | 0.7 | -2.1 | 0.232 | 75.3*
CC1CCCN(c2ccc(C(=O)NCc3ccco3)cc2[N+](=O)[O-])C1 (configuration not stated) | 3.7 | 20.7 | 2.1 | 72.7* | -0.74 | 58.8
CSCCC(NS(=O)(=O)c1ccc(Cl)cc1)C(=O)OCC(=O)N(C(C)C)C(C)C (configuration not stated) | -2.6 | -7.0 | 0.9 | 4.7 | 0.303 | 51.8
CC1CCC(C(C)C)C(OC(=O)CSc2nc(N)cc(=O)[nH]2)C1 (configuration not stated) | -0.1 | -9.3 | -1.8 | -3.6 | 0.717 | 40.0
Cc1ccc(Nc2cc(C)nc(N3CCOCC3)n2)c(C)c1 | -0.1 | 3.2 | 0.7 | 75.6* | 1.41 | 25.1
O=C(Nc1ccc(N2CCCC2)cc1)C(Cl)c1ccccc1 (configuration not stated) | -1.0 | 0.5 | 5.8 | 98.9* | -0.563 | 77.8*
CCOc1cc(/C=N/O)ccc1OCC(=O)Nc1cccc(C)c1 | 1.9 | 9.3 | 2.2 | 27.2 | 0.551 | 29.1
Cc1cc(OCCn2ccnc2)ccc1C(C)C | -0.4 | 4.7 | -1.6 | 97.2* | -0.571 | 17.0
COc1cc(C2SCC(=O)N2CCCN(C)C)cc(OC)c1OC (configuration not stated) | -4.1 | 60.9* | 0.7 | -1.8 | 0.541 | 27.7
COc1ccc(C(=O)NNc2ccccc2)cc1OC | 1.2 | 3.1 | 1.2 | 56.5* | -0.432 | 17.4
CS(=O)(=O)NCC(c1cccnc1)N1CCN(c2ccccc2F)CC1 (configuration not stated) | 0.6 | 31.2 | 1.7 | . | -1.09 | 1.8
O=S(=O)(Nc1cccc(CCc2ccccn2)c1)c1ccc2ccccc2c1 | . | . | . | -1.6 | 0.841 | 84.0*
CC(C)NC[C@H](O)COc1ccc(CC(N)=O)cc1 | -4.7 | . | 0.4 | . | . | -9.6
Cc1cc(C)cc(OCC(=O)Nc2ccccc2N2CCCCC2)c1 | -2.9 | 18.7 | 0.5 | -4.9 | 0.294 | 86.0*
Cc1ccc(N2CCN(C(=O)CNS(=O)(=O)c3ccc(Br)s3)CC2C)cc1 (configuration not stated) | -3.9 | 14.7 | -0.6 | 13.3 | -0.609 | 72.5*
O=C(Nc1cccc(Cl)c1)c1cccc(Oc2ccc([N+](=O)[O-])cc2Cl)c1 | -2.1 | -11.7 | -2.3 | 98.2* | 0.226 | 66.6
Cc1ncc([N+](=O)[O-])n1CC(=O)NC1CCCCC1 | -1.5 | -9.6 | -0.1 | 82.5* | 1.19 | -17.9
CCOC(=O)N1CCN(CC(O)COC2CC(C)CCC2C(C)C)CC1 (configuration not stated) | -2.5 | -0.9 | -0.1 | 95.0* | 3.1 | 31.9
